ChEMBL document CHEMBL4680370, “Discovery of Novel Small-Molecule FAK Activators Promoting Mucosal Healing” (ACS Med Chem Lett, 2021)
Several values for one entry are separate records, joined by “and”; a condition that tells them apart may be missing. Equal entries are not always repeated. Activity calls are given as the source filed them. The calls are words filed in the database; no cut-off is given here.

What was measured:
[1] = target: Focal adhesion kinase 1 (Homo sapiens) (UniProt Q05397); experiment: Activation of FAK in human Caco-2 cells assessed as fold increase in FAK Tyr397 phosphorylation at 10 nM incubated for 1 hr by Western blot analysis relative to control; assay type: cell-based; settings: filed as activator
Outline: (§1)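 Caco-2 cells were exposed to compound at 10 nM, with DMSO vehicle as control. At least eight separate experiments were run and the data pooled, reported as mean ± standard error.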

[2] = test system: Caco-2; experiment: Induction of wound closure in human Caco-2 cells at 10 nM in presence of hydroxyurea measured upto 24 hrs by inverted light microscopy based wound healing assay; assay type: functional, cell-based; settings: time hrs <=24
[3] = target: Focal adhesion kinase 1 (Homo sapiens) (UniProt Q05397); experiment: Activation of FAK in human Caco-2 cells assessed as increase in FAK Tyr397 phosphorylation incubated for 1 hr by Western blot analysis; assay type: cell-based; settings: filed as activator, dose 10-1000 nM
[4] = target: Focal adhesion kinase 1 (Homo sapiens) (UniProt Q05397); experiment: Activation of FAK in human Caco-2 cells assessed as increase in FAK Tyr397 phosphorylation at 10 nM incubated for 1 hr by Western blot analysis; assay type: cell-based; settings: filed as activator; outline: as §1
[5] = Tmax in C57BL/6 mouse at 900 ug/kg, ip measured upto 12 hrs by LC-MS/MS analysis; assay type: ADME, organism-based; settings: in vivo, 0.9 mg/kg, dose 900 µg/kg
Outline: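 Single intraperitoneal dose of 900 μg/kg in C57BL/6 mice. Compound was first dissolved in DMSO, then diluted in 100 μL normal saline (final DMSO 2.5% in the injected solution). Plasma concentration was followed over time after dosing.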

[6] = test system: Mus musculus; experiment: Antiinflammatory activity against ischemic jejunal ulcer C57BL/6J mouse model assessed as ulcer area at 900 ug/kg, ip administered for every 6 hrs for 3 days and measured on day 4 by imaging analysis (reference value: 3.26 +/- 0.47 mm2); settings: dose 900 µg/kg; time 4 day
[7] = Toxicity in C57BL/6 mouse assessed as body weight at 900 ug/kg, ip administered for every 6 hrs for 3 days and measured on day 4 (reference value: 9.16 +/- 0.62 %); assay type: organism-based; settings: in vivo, 0.9 mg/kg, dose 900 µg/kg

Chain of Focal adhesion kinase 1 (Homo sapiens) (Q05397 2-1052 limits assumed): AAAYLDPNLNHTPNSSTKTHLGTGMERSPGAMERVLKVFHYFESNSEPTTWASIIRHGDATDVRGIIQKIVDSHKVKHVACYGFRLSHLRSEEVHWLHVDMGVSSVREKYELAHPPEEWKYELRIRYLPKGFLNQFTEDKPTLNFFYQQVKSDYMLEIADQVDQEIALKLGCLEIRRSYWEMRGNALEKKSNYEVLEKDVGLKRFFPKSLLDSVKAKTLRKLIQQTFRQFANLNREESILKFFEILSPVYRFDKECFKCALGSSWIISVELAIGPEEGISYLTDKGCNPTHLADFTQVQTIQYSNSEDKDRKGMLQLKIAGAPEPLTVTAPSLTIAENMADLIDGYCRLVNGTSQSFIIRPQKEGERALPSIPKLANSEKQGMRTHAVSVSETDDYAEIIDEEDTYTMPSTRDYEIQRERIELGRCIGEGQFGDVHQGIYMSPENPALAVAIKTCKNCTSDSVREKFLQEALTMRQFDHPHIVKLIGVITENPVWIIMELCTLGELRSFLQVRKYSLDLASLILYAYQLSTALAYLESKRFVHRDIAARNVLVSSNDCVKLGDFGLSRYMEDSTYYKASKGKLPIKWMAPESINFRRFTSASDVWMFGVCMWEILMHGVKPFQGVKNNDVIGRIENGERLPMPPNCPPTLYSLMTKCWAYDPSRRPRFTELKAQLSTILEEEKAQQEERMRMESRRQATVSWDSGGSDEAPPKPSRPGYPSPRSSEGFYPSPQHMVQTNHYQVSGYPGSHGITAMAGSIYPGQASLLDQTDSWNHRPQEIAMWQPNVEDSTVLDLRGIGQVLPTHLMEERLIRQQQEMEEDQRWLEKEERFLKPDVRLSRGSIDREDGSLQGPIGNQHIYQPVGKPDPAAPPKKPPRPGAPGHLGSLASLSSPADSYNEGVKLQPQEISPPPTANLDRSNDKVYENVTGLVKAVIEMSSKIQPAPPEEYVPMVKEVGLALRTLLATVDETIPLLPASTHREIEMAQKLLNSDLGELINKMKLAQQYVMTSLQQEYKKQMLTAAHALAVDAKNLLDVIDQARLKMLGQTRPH

Row | Structure (SMILES) | fold change (FC) [1] | Activity [2] | Activity [3] | Activity [4] | further results
1 | CN1CCN(c2ccc(C(F)(F)F)cc2NC(=O)N2CCCC2c2ccncc2)CC1 (centres undefined) | 0.9 | – | – | – | –
2 | CC1CN(c2ccc(C(F)(F)F)cc2NC(=O)N2CCCC2c2ccncc2)CC(C)O1 (centres undefined) | 1 | – | – | – | –
3 | CN(C)C(CNC(=O)Nc1cc(C(F)(F)F)ccc1N1CCOCC1)c1ccccc1 (centres undefined) | 1 | – | – | – | –
4 | O=C(Nc1cc(C(F)(F)F)ccc1N1CCOCC1)N1CCCC1C1CCCCC1 (centres undefined) | – | Active | Dose-dependent effect | Active | –
5 | O=C(Nc1cc(C(F)(F)F)ccc1N1CCOCC1)N1CCCC1c1ccccc1 (centres undefined) | 1.4 | Active | Dose-dependent effect | Active | –
6 | COc1ccc(C(CNC(=O)Nc2cc(C(F)(F)F)ccc2N2CCOCC2)N(C)C)cc1 (centres undefined) | 1.4 | Active | Dose-dependent effect | Active | –
7 | O=C(Nc1ccccc1N1CCOCC1)N1CCCC1c1ccncc1 (centres undefined) | 1.1 | – | – | – | –
8 | O=C(Nc1cc(C(F)(F)F)ccc1N1CCOCC1)N1CCCC1c1ccncc1 (centres undefined) | 1.5 and 1 | Active | Dose-dependent effect | Active | Tmax [5]: 1 h; Activity [6]: 1.57 mm2; Activity [7]: 6.33%
9 | O=C(Nc1cc(C(F)(F)F)ccc1N1CCOCC1)N1CCCC1c1ccc(O)cc1 (centres undefined) | 1.1 | – | – | – | –
10 | O=C(Nc1cc(C(F)(F)F)ccc1N1CCS(=O)(=O)CC1)N1CCCC1c1ccncc1 (centres undefined) | 1 | – | – | – | –
